Data taken from ChEMBL document CHEMBL5653613 (Mol Cancer Ther, 2013).
Calls of active or inactive are those of the source. The rule behind the calls is not given here.

Legend:
[1] = Cmax in athymic mouse xenografted with human GTL-16 cells at 6.25 mg/kg, po qd for 14 days consecutively; format: ADME, organism-based; conditions: in vivo, time 14 day
T47D [2] = assay: Inhibition of clonogenic growth in human T47D cells incubated for 10 days by Hema-3 staining based microscopy; format: functional, cell-based; conditions: dose 1-5 µmol/L, time 10.0 day
Outline: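 Colonies were stained with Hema-3, photographed under a microscope with a CCD camera, counted in duplicate, and expressed as % of control. Results are shown from 1 of 2 experiments.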

ZR-75-1 [3] = assay: Cytotoxicity against human ZR-75-1 cells at 1 to 2.5 umol/L incubated for 72 hrs by MTS assay; format: functional, cell-based; conditions: dose 1-2.5 µmol/L
MCF7 [4] = assay: Induction of apoptosis in human MCF7 cells assessed as rate of apoptotic cell death at 5 umol/L by annexin V/PI staining based flow cytometry relative to control; format: functional; conditions: dose 5 µmol/L; at 5 µM
T47D [5] = assay: Induction of apoptosis in human T47D cells assessed as necrotic cells at 5 umol/L incubated for 3 days by Annexin V/PI staining based flow cytometry (reference value: 0.6 %); format: functional; conditions: dose 5 µmol/L; time 3 day; at 5 µM
T47D [6] = assay: Inhibition of cell growth of human T47D cells at 5 uM; format: functional, cell-based; conditions: time <= 48.0 hrs, TDE = time-dependent effect
T47D [7] = assay: Induction of polyploidy in human T47D cells at 1 umol/L incubated for 72 hrs by microscopic analysis relative to control; format: functional; conditions: dose 1 µmol/L, at 1 µM
Outline: (§1)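 Cells stained with Hema-3 and photographed under a light microscope with CCD camera. Polyploid cells scored as percent of the population.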

ZR-75-1 [8] = assay: Induction of polyploidy in human ZR-75-1 cells at 1 umol/L incubated for 72 hrs by microscopic analysis relative to control; format: functional; conditions: dose 1 µmol/L, at 1 µM; outline: as §1
T47D [9] = assay: Induction of polyploidy in human T47D cells at 5 umol/L incubated for 72 hrs by microscopic analysis relative to control; format: functional; conditions: dose 5 µmol/L, at 5 µM; outline: as §1
T47D [10] = assay: Induction of polyploidy in human T47D cell at 5 umol/L by microscopic analysis; format: functional, cell-based; conditions: dose 5.0 µmol/L, time 72.0 hrs, TDE = time-dependent effect
MCF7 [11] = assay: Induction of polyploidy in human MCF7 cells at 5 umol/L by microscopic analysis; format: functional, cell-based; conditions: dose 5.0 µmol/L, time 72.0 hrs, TDE = time-dependent effect
T47D [12] = assay: Induction of polyploidy in human T47D cells with RON-/- at 5 umol/L incubated for 72 hrs by microscopic analysis; format: functional, cell-based; conditions: dose 5.0 µmol/L
Outline: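 Cells (2 106 per 60-mm dish) transiently transfected for 48 hours with 1 nmol/L scrambled or RON-specific siRNA, with knockdown confirmed by anti-RON Western blot. […] Polyploidy monitored and photographed by microscopy, with untransfected and scrambled-siRNA cells as comparators.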

T47D [13] = assay: Induction of polyploidy in human T47D cells with RON-/- at 5 umol/L incubated for 72 hrs followed by media replacement without compound measured upto 10 days by microscopic analysis; format: functional, cell-based; conditions: dose 5.0 µmol/L
T47D [14] = assay: Inhibition of cell proliferation of human T47D cells with RON-/- at 5 umol/L incubated for 72 hrs followed by media replacement without compound measured upto 10 days by microscopic analysis; format: functional, cell-based; conditions: dose 5.0 µmol/L
T47D [15] = assay: Induction of cell death of human T47D cells with RON-/- at 5 umol/L incubated for 72 hrs followed by media replacement without compound measured upto 10 days by microscopic analysis; format: functional, cell-based; conditions: dose 5.0 µmol/L
MCF7 [16] = assay: Induction of polyploidy in human MCF7 cells assessed as cells with 2N chromosome contents at 5 uM incubated for 24 hrs by PI staining based flow cytometry (reference value: 52); format: functional
MCF7 [17] = assay: Induction of polyploidy in human MCF7 cells assessed as cells with 4N chromosome contents at 5 uM incubated for 24 hrs by PI staining based flow cytometry (reference value: 36); format: functional
MCF7 [18] = assay: Induction of polyploidy in human MCF7 cells assessed as cells with 8N chromosome contents at 5 uM incubated for 24 hrs by PI staining based flow cytometry (reference value: 0); format: functional
MCF7 [19] = assay: Induction of polyploidy in human MCF7 cells assessed as cells with 16N chromosome contents at 5 uM incubated for 72 hrs by PI staining based flow cytometry (reference value: 0); format: functional
T47D [20] = assay: Induction of polyploidy in human T47D cells assessed as cells with 2N chromosome contents at 5 uM incubated for 24 hrs by PI staining based flow cytometry (reference value: 48); format: functional
T47D [21] = assay: Induction of polyploidy in human T47D cells assessed as cells with 8N chromosome contents at 5 uM incubated for 24 hrs by PI staining based flow cytometry (reference value: 0); format: functional
T47D [22] = assay: Induction of polyploidy in human T47D cells assessed as cells with 8N chromosome contents at 5 uM incubated for 48 hrs by PI staining based flow cytometry (reference value: 0); format: functional
T47D [23] = assay: Induction of polyploidy in human T47D cells assessed as cells with 16N chromosome contents at 5 uM incubated for 48 hrs by PI staining based flow cytometry (reference value: 0); format: functional
T47D [24] = assay: Induction of polyploidy in human T47D cells assessed as cells with 2N chromosome contents at 5 uM incubated for 72 hrs by PI staining based flow cytometry (reference value: 48); format: functional
T47D [25] = assay: Induction of polyploidy in human T47D cells assessed as cells with 4N chromosome contents at 5 uM incubated for 72 hrs by PI staining based flow cytometry (reference value: 35); format: functional
ZR-75-1 [26] = assay: Induction of polyploidy in human ZR-75-1 cells assessed as cells with 2N chromosome contents at 5 uM incubated for 48 hrs by PI staining based flow cytometry (reference value: 48); format: functional
T47D [27] = assay: Induction of cell cycle arrest at metaphase in human T47D cells assessed as disorganization of multipolar mitotic spindles at 5 umol/L preincubated for 24 hrs followed by extensive compound washout and subsequent culturing in compound-free media measured upto 3 days by immunofluorescence staining based analysis; format: functional; conditions: dose 5.0 µmol/L
T47D [28] = assay: Downregulation of histone H3 expression in human T47D cells at 5 umol/L incubated upto 72 hrs by Western blot analysis; format: functional, cell-based; conditions: dose 5.0 µmol/L
Outline: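 Cells were treated with 5 µmol/L for 0, 24, 48 and 72 h. Lysates were immunoblotted for AURK-B, phospho-Ser10 histone H3 and total histone H3, with β-actin reprobe as the loading control. Detection by enhanced chemiluminescence.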

[29] = (§2) Effect on bleomycin resistance in human ZR-75-1 cells with compound-induced polyploidy assessed as change in bleomycin-induced cytotoxicity by measuring increase in bleomycin IC50 at 5 umol/L preincubated for 72 hrs followed by compound washout and subsequent bleomycin treatment for 72 hrs by MTS assay; format: functional, cell-based
[30] = as §2, with “cisplatin” for “bleomycin”, “cisplatin-induced” for “bleomycin-induced”; format: functional, cell-based
[31] = as §2, with “methotrexate” for “bleomycin”, “methotrexate-induced” for “bleomycin-induced”; format: functional, cell-based
Outline: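 Cells were first given the inducing compound for 72 h in 100-mm dishes. Polyploid cells were collected, washed and replated at 5,000 cells/well, with untreated cells at the same density as control. Methotrexate was added over a concentration range for 72 h, in triplicate. Viability was read by MTS assay and the IC50 calculated; 1 of 3 experiments shown.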

[32] = as §2, with “paclitaxel” for “bleomycin”, “paclitaxel-induced” for “bleomycin-induced”; format: functional, cell-based
T-47D (Homo sapiens) = assay: Disruption of microtubule dynamics in human T-47D cells at 5 umol/L incubated upto 72 hrs by immunofluorescence staining based analysis; conditions: dose 5.0 µmol/L

For `CCOc1ccn(-c2ccc(F)cc2)c(=O)c1C(=O)Nc1ccc(Oc2ccnc(N)c2Cl)c(F)c1` [BMS-777607], the Cmax [1] was 4.5 µM, the inhibition (T47D [2]) was “Dose-Dependent Effect” and the Activity (ZR-75-1 [3]) was “inactive”. The Activity (MCF7 [4]) was 2.2%, the Activity (T47D [5]) was 2.4% and the inhibition (T47D [6]) was “Tde”. It also gave an Activity (T47D [7]) of 14%, an Activity (ZR-75-1 [8]) of 11% and an Activity (T47D [9]) of 78%. For the same molecule, the Activity (T47D [10]) was “Tde”, the Activity (MCF7 [11]) was “Tde” and the Activity (T47D [12]) was “Active”. For the same molecule, the Activity (T47D [13]) was “Active”, the inhibition (T47D [14]) was “inactive” and the Activity (T47D [15]) was “inactive”. For the same molecule, the Activity (MCF7 [16]) was 15.5, the Activity (MCF7 [17]) was 45.5 and the Activity (MCF7 [18]) was 14. For the same molecule, the Activity (MCF7 [19]) was 0, the Activity (T47D [20]) was 7.5 and the Activity (T47D [21]) was 26. It also gave an Activity (T47D [22]) of 23, an Activity (T47D [23]) of 18.5 and an Activity (T47D [24]) of 7.5. The Activity (T47D [25]) was 20, the Activity (ZR-75-1 [26]) was 4.5 and the Activity (T47D [27]) was “Active”. The Activity (T47D [28]) was “inactive”, the IC50 [29] was 2260 nM and the IC50 [30] was 3.4 nM. The IC50 [31] was 430 nM, the IC50 [32] was 20.8 nM and the Activity (T-47D (Homo sapiens)) was “Active”.
